Assay outcomes: PubChem, several laboratories
Shown are actives, neighbours in structure and some others; about 9.6% of the full set was active somewhere.
Lmaj promast: Leishmania major promastigote growth inhibition, primary screen. Leishmania major promastigotes, resazurin fluorescence viability. inhibition, % at 10 µM. 200,000 tested, 9% active. AID 1063, 2008; in the data active = inhibition above about 50%;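 also: promastigotes grown with compound for 44 hours at 28 °C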
bCat KO growth: primary screen for growth suppressors in beta-catenin knockout HCT116 cells (colon tumor, human); HCT116 beta-catenin knockout viability, CellTiter-Glo, 60 h; stronger effect = lower value; viability, % at 10 µM; 140,000 tested, 1.5% active; AID 818, 2007;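 active = viability at or under a set limit, the compound median less 4 SD, cut at about 6% in these data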;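 also: 0% = Hyamine 1622 control at 20 µM and 100% = untreated cell control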
TNAP act hiacc: TNAP activators at high phosphate acceptor level, primary screen, biochemical, luminescence, uHTS | 200,000 tested, under 10 active | activation factor at 20 µM | Alkaline phosphatase, tissue-nonspecific isozyme (Homo sapiens), P05186 | purified TNAP, CDP-star luminescence, 1 M DEA, 30 min; stronger effect = higher value; 0 = EDTA background, 1 = DMSO-only activity;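 active = activation factor at least 2 at 20 µM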
Target sequence (P05186 whole entry, looked up): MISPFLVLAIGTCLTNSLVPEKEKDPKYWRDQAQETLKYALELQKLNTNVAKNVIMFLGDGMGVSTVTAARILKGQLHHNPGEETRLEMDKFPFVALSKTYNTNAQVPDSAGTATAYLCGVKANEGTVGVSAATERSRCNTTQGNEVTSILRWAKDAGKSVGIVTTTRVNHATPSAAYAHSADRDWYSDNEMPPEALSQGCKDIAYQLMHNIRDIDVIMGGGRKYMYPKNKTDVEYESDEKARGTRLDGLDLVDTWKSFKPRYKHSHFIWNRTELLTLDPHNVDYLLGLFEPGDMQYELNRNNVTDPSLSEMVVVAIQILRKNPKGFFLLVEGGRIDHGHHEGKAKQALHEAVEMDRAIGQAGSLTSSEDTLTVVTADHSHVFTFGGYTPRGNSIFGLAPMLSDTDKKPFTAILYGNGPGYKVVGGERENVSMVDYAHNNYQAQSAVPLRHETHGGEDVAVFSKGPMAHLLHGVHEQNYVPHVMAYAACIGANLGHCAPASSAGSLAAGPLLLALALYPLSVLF
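Test system – human TNAP · Doses – 20 µM single point · Incubation – 30 min, room temperature · Signal – luminescent substrate turnover signal · Read-out basis – activation factor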
TNAP inh hiacc: human TNAP enzyme inhibitors, primary screen, biochemical, luminescent, high phosphate acceptor level, uHTS | Alkaline phosphatase, tissue-nonspecific isozyme (Homo sapiens), P05186 | purified TNAP, CDP-star luminescence, 1 M DEA | inhibition, % at 20 µM | 200,000 tested, 0.03% active | AID 1135, 2008;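 active = over 50% inhibition of tissue-nonspecific alkaline phosphatase at 20 µM in the single-dose screen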;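 also: plate controls were DMSO wells for no effect and EDTA-quenched wells as full inhibition for full effect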
TNAP inh noacc: human TNAP enzyme inhibitors, primary screen, biochemical, luminescent, no phosphate acceptor, uHTS; Alkaline phosphatase, tissue-nonspecific isozyme (Homo sapiens), P05186; purified TNAP, CDP-star luminescence, 30 min; inhibition, % at 20 µM; 200,000 tested, 0.26% active; AID 1012, 2008;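 active = tissue-nonspecific alkaline phosphatase inhibition above about 50% at 20 µM in the single-dose screen, limit read from the data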;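 also: 0% = DMSO negative control and 100% = EDTA positive control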
PTEN del growth: growth suppression of PTEN-null HCT116, primary screen, cell-based, CellTiter-Glo; 140,000 tested, 1.2% active; AID 827, 2007; viability, % at 10 µM; HCT116 PTEN-null viability, 60 h; stronger effect = lower value;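 active = viability at or below a set limit, 4 SD under the median of all tested compounds, cut at about 3.7% in these data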;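 also: PTEN knockout HCT116 line with beta catenin targeted HCT116 as companion control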
Starred values were filed as active, the others as inactive; nt = no result shown.

SMILES | Lmaj promast | bCat KO growth | TNAP act hiacc | TNAP inh hiacc | TNAP inh noacc | PTEN del growth
O=C(NCCC1=CCCCC1)c1ccc(CN2CCOCC2)cc1 | 81.2* | 93.2 | 0.9 | 7.0 | 1.4 | 89.6
O=C(NC1CCCC1)C(c1ccncc1)N(CCCN1CCOCC1)C(=O)c1ccc(-c2ccccc2)[nH]1 (centres undefined) | -2.0 | nt | 1.1 | -6.0 | -14.7 | nt
COc1ccc(C(=O)NC(NC(=S)Nc2ccc(S(N)(=O)=O)cc2)C(Cl)(Cl)Cl)cc1 (centres undefined) | -12.6 | 71.6 | 1 | -1.6 | 27.1 | 71.9
CC1CCCN(CC(=O)Nc2ccc(S(=O)(=O)N3CCCCC3)cc2)C1 (centres undefined) | 91.6* | 88.9 | 1 | -0.3 | -6.1 | 92.8
Cc1c(C(=O)NC(=S)Nc2ccccc2N2CCCC2)cccc1[N+](=O)[O-] | 87.2* | 93.4 | 1 | -2.3 | -32.0 | 81.8
Cc1ccc(-n2[nH]c(C)c(/C=N/Nc3ccc([N+](=O)[O-])cc3[N+](=O)[O-])c2=O)cc1 | -17.9 | 48.0 | 0.5 | 51.3* | 35.0 | 44.0
COc1cc(OC)c(OC)cc1CN1CCN(Cc2cccn2C)CC1 | 6.4 | 85.2 | 1 | 3.7 | -9.6 | 99.9
CCOC(=O)N1CCN(C(=O)COc2cccc3c2CCN(Cc2ccccc2F)C3=O)CC1 | 66.5* | 86.0 | 1 | -2.2 | -1.3 | 83.1
Cc1ccc(OCCCCN2CCCC(C)C2)c([N+](=O)[O-])c1 (centres undefined) | 86.4* | nt | 1 | -3.8 | -15.9 | nt
COc1ccc(CC2(CO)CCN(S(=O)(=O)N(C)C)CC2)cc1 | -4.9 | nt | 1.1 | -7.5 | -13.1 | nt
COc1ccc(Cl)cc1NC(=O)N1CCC(C)CC1 | -2.9 | nt | 1.1 | -6.4 | -7.9 | nt
CCN1CCN(c2ccc(NC(=O)c3ccc4c(c3)[nH]c(=O)n4Cc3ccc(F)cc3)cc2)CC1 | 0.6 | 3.4* | 1.1 | -5.8 | -9.8 | 1.8*
CCOC(=O)c1c(NC(=O)Cn2nc([N+](=O)[O-])c(Br)c2C)sc2c1CCC(C)C2 (centres undefined) | -0.2 | 58.0 | 1 | 2.0 | -1.7 | 57.9
COC(=O)c1cnn(-c2ccccc2)c1-n1cccc1C=O | -1.4 | nt | 1 | 0.1 | 1.8 | nt
CCN(CC)CCNc1cc(C)nc2c1C(=O)C(=O)C=C2N1CCCCC1 | 100.7* | nt | 0.8 | 17.4 | 24.5 | nt
CC(OC(=O)c1ccc2c(=O)n3c(nc2c1)CCCCC3)C(N)=O (centres undefined) | -0.2 | nt | 1 | -3.5 | -9.1 | nt
O=S(=O)(NC1CCc2ccccc21)c1ccc(S(=O)(=O)N2CCCC2)cc1 (centres undefined) | 71.8* | 79.4 | 1 | -4.6 | -12.0 | 73.7
OC(COc1ccc2cc(Br)ccc2c1)CN1CCCC1 (centres undefined) | 100.1* | 16.9 | 1.1 | -6.4 | -2.2 | 45.7
NC(=O)C1=C[C@H](C2CCCCC2)C[C@H](OCc2ccc(CO)cc2)O1 | -4.5 | nt | 1.1 | -10.4 | -8.5 | nt
CCc1nnc(NC(=O)C2CCCN2C(=O)Nc2ccccc2)s1 (centres undefined) | -8.9 | nt | 1 | -2.5 | -6.8 | nt
CCSc1ncc(/C=N/Nc2ccc(F)cc2)n1C | 68.7* | 76.1 | 1 | 0.2 | 6.1 | 75.5
Cc1ccccc1C(=O)Nc1cccc(NC(=S)NC(=O)c2cccs2)c1 | -8.1 | 95.5 | 1 | -1.0 | 7.2 | 85.2
C=CCNC(=O)/C(C#N)=C/c1ccc(OS(=O)(=O)c2ccc(C)cc2)c(OC)c1 | 91.5* | 27.3 | 1.1 | -5.0 | -3.3 | 14.4
N#CC1=C2SCN(Cc3ccco3)CN2C(=O)CC1c1c(F)cccc1Cl (centres undefined) | 74.8* | 79.8 | 1 | -4.6 | -12.3 | 96.5
COc1ccccc1C1C(C(C)=O)=C(C)N=c2s/c(=C\c3cc(OC)c(OC)c(OC)c3)c(=O)n21 (centres undefined) | 54.9* | 81.0 | 0.9 | 5.7 | 4.9 | 73.5
Cc1c(NC(=O)COC(=O)c2ccc(S(=O)(=O)N3CCOCC3)cc2)c(=O)n(-c2ccccc2)n1C | -6.1 | nt | 1 | -0.6 | -29.8 | nt
